Columns and labels:
Format in all cases: ADME, organism-based
Mus musculus [1] = assay: Biodistribution of compound (oxidized form) in liver tissues, animals were sacrificed 60 minutes after dosing, in DMSO; conditions: in vivo, 1 h
Procedure, shortened: (§1)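 In female C3H HenMTV⁻ mice (6-8 weeks, 22-25 g; three per time point), compound was injected ip as 500 µL of 40 mM solution. Animals were killed 10 or 60 min later. Brain, heart, liver, kidney, spleen and blood were removed and each homogenized in ice-cold PBS. Nitroxide (oxidized form) was quantified by EPR signal intensity in the half of each homogenate not treated with ferricyanide.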

Mus musculus [2] = species on record: Mus musculus; assay: Biodistribution of compound (total concentration of both oxidized and reduced forms) in kidney; conditions: in vivo
Procedure, shortened: (§2)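 Female C3H HenMTV⁻ mice (6-8 weeks old, 22-25 g; three per time point) got one i.p. injection of 500 µL of 40 mM compound. They were euthanized at 10 or 60 min. Organs and blood were excised and homogenized separately in ice-cold PBS. One half of each homogenate received K₃[Fe(CN)₆] (final 1 mM) to oxidize hydroxylamine. Total nitroxide plus hydroxylamine was quantified by EPR signal intensity.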

Mus musculus [3] = assay: Biodistribution of compound (total concentration of both oxidized and reduced forms) in spleen tissues, animals were sacrificed 60 minutes after dosing in DMSO; conditions: in vivo, 1 h; procedure, shortened: as §2
Mus musculus [4] = species on record: Mus musculus; assay: Biodistribution of compound (oxidized form) in kidney tissue; conditions: in vivo; procedure, shortened: as §1
Mus musculus [5] = species on record: Mus musculus; assay: Biodistribution of compound (total concentration of both oxidized and reduced forms) in spleen; conditions: in vivo; procedure, shortened: as §2
Mus musculus [6] = assay: Biodistribution of compound (oxidized form) in spleen tissues, animals were sacrificed 60 minutes after dosing, in DMSO; conditions: in vivo, 1 h; procedure, shortened: as §1
Mus musculus [7] = assay: Biodistribution of compound (oxidized form) in heart tissue, animals were sacrificed 60 minutes after dosing, in DMSO; conditions: in vivo, 1 h; procedure, shortened: as §1
Mus musculus [8] = assay: Biodistribution of compound (total concentration of both oxidized and reduced forms) in brain tissues, animals were sacrificed 60 minutes after dosing, in DMSO; conditions: in vivo, 1 h; procedure, shortened: as §2
Mus musculus [9] = assay: Biodistribution of compound (oxidized form) in blood tissues, animals were sacrificed 60 minutes after dosing, in DMSO; conditions: in vivo, 1 h; procedure, shortened: as §1
Mus musculus [10] = species on record: Mus musculus; assay: Biodistribution of compound (total concentration of both oxidized and reduced forms) in liver; conditions: in vivo; procedure, shortened: as §2
Mus musculus [11] = species on record: Mus musculus; assay: Biodistribution of compound (oxidized form) in spleen tissue; conditions: in vivo; procedure, shortened: as §1
Mus musculus [12] = species on record: Mus musculus; assay: Biodistribution of compound (oxidized form) in brain tissue of mice; conditions: in vivo; procedure, shortened: as §1
Mus musculus [13] = assay: Biodistribution of compound (oxidized form) in kidney tissue, animals were sacrificed 60 minutes after dosing, in DMSO; conditions: in vivo, 1 h; procedure, shortened: as §1
Mus musculus [14] = assay: Biodistribution of compound (total concentration of both oxidized and reduced forms) in kidney tissues, animals were sacrificed 60 minutes after dosing in DMSO; conditions: in vivo, 1 h; procedure, shortened: as §2
Mus musculus [15] = species on record: Mus musculus; assay: Biodistribution of compound (oxidized form) in heart tissue of mice; conditions: in vivo; procedure, shortened: as §1
Mus musculus [16] = species on record: Mus musculus; assay: Biodistribution of compound (total concentration of both oxidized and reduced forms) in brain tissues; conditions: in vivo; procedure, shortened: as §2
Mus musculus [17] = assay: Biodistribution of compound (total concentration of both oxidized and reduced forms) in liver tissues, animals were sacrificed 60 minutes after dosing, in DMSO; conditions: in vivo, 1 h; procedure, shortened: as §2
Mus musculus [18] = assay: Biodistribution of compound (total concentration of both oxidized and reduced forms) in blood tissues, animals were sacrificed 60 minutes after dosing, in DMSO; conditions: in vivo, 1 h; procedure, shortened: as §2
Mus musculus [19] = species on record: Mus musculus; assay: Biodistribution of compound (oxidized form) in blood tissue; conditions: in vivo; procedure, shortened: as §1
Mus musculus [20] = species on record: Mus musculus; assay: Biodistribution of compound (oxidized form) in liver tissue; conditions: in vivo; procedure, shortened: as §1
Mus musculus [21] = assay: Biodistribution of compound (oxidized form) in brain tissue, animals were sacrificed 60 minutes after dosing, in DMSO; conditions: in vivo, 1 h; procedure, shortened: as §1
Mus musculus [22] = species on record: Mus musculus; assay: Biodistribution of compound (total concentration of both oxidized and reduced forms) in heart tissues; conditions: in vivo; procedure, shortened: as §2
Mus musculus [23] = assay: Biodistribution of compound (total concentration of both oxidized and reduced forms) in heart tissues, animals were sacrificed 60 minutes after dosing, in DMSO; conditions: in vivo, 1 h; procedure, shortened: as §2
Mus musculus [24] = species on record: Mus musculus; assay: Biodistribution of compound (total concentration of both oxidized and reduced forms) in blood; conditions: in vivo; procedure, shortened: as §2
Mus musculus [25] = assay: Biodistribution in mice as total concentration of both oxidized and reduced forms in blood and animals were sacrificed 10 minutes after ip dosing, in DMSO solution; conditions: in vivo
Procedure, shortened: (§3)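 Female C3H HenMTV⁻ mice (6-8 weeks old, 22-25 g; three per time point) were given an ip injection of 500 µL of 40 mM compound. They were euthanized at 10 or 60 min. Brain, heart, liver, kidney, spleen and blood were excised and each homogenized in ice-cold PBS. One half of each homogenate received K₃[Fe(CN)₆] (final 1 mM) to oxidize hydroxylamine to nitroxide. Total nitroxide plus hydroxylamine was read from EPR signal intensity.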

Mus musculus [26] = assay: Biodistribution of compound (oxidized form) in spleen tissues, animals were sacrificed 60 minutes after dosing, in DMSO solution; conditions: in vivo, 1 h; procedure, shortened: as §1
Mus musculus [27] = assay: Biodistribution of compound (oxidized form) in kidney tissue, animals were sacrificed 10 minutes after dosing, in DMSO solution; conditions: in vivo; procedure, shortened: as §1
Mus musculus [28] = assay: Biodistribution of compound (oxidized form) in liver tissues, animals were sacrificed 60 minutes after dosing, in DMSO solution; conditions: in vivo, 1 h; procedure, shortened: as §1
Mus musculus [29] = assay: Biodistribution in mice as total concentration of both oxidized and reduced forms in kidney and animals were sacrificed 10 minutes after ip dosing, in DMSO solution; conditions: in vivo; procedure, shortened: as §3
Mus musculus [30] = assay: Biodistribution in mice as total concentration of both oxidized and reduced forms in liver and animals were sacrificed 10 minutes after ip administration in DMSO solution; conditions: in vivo; procedure, shortened: as §3
Mus musculus [31] = assay: Biodistribution of compound (oxidized form) in spleen tissue, animals were sacrificed 10 minutes after dosing, in DMSO solution; conditions: in vivo; procedure, shortened: as §1
Mus musculus [32] = assay: Biodistribution of compound (oxidized form) in heart tissue, animals were sacrificed 10 minutes after dosing, in DMSO sol.; conditions: in vivo; procedure, shortened: as §1
Mus musculus [33] = assay: Biodistribution of compound (total concentration of both oxidized and reduced forms) in spleen tissues, animals were sacrificed 60 minutes after dosing, in DMSO; conditions: in vivo, 1 h; procedure, shortened: as §2
Mus musculus [34] = assay: Biodistribution of compound (oxidized form) in heart tissue, animals were sacrificed 60 minutes after dosing, in DMSO solution; conditions: in vivo, 1 h; procedure, shortened: as §1
Mus musculus [35] = assay: Biodistribution of compound (oxidized form) in brain tissues, animals were sacrificed 10 minutes after dosing, in DMSO solution; conditions: in vivo; procedure, shortened: as §1
Mus musculus [36] = assay: Biodistribution in mice as total concentration of both oxidized and reduced forms in spleen and animals were sacrificed 10 minutes after ip dosing, in DMSO solution; conditions: in vivo; procedure, shortened: as §3
Mus musculus [37] = assay: Biodistribution of compound (oxidized form) in liver tissue, animals were sacrificed 10 minutes after dosing, in DMSO sol.; conditions: in vivo; procedure, shortened: as §1
Mus musculus [38] = assay: Biodistribution of compound (total concentration of both oxidized and reduced forms) in heart tissues, animals were sacrificed 10 minutes after dosing, in DMSO; conditions: in vivo; procedure, shortened: as §2
Mus musculus [39] = assay: Biodistribution of compound (total concentration of both oxidized and reduced forms) in kidney tissues, animals were sacrificed 60 minutes after dosing, in DMSO; conditions: in vivo, 1 h; procedure, shortened: as §2
Mus musculus [40] = assay: Biodistribution of compound (oxidized form) in blood tissue, animals were sacrificed 10 minutes after dosing, in DMSO solution; conditions: in vivo; procedure, shortened: as §1
Mus musculus [41] = assay: Biodistribution of compound (oxidized form) in blood tissues, animals were sacrificed 60 minutes after dosing, in DMSO solution; conditions: in vivo, 1 h; procedure, shortened: as §1
Mus musculus [42] = assay: Biodistribution of compound (oxidized form) in brain tissue, animals were sacrificed 60 minutes after dosing, in DMSO solution; conditions: in vivo, 1 h; procedure, shortened: as §1
Mus musculus [43] = assay: Biodistribution in mice, total concentration of both oxidized and reduced forms in brain tissues, animals were sacrificed 60 minutes after dosing, in DMSO; conditions: in vivo, 1 h; procedure, shortened: as §3
Mus musculus [44] = assay: Biodistribution of compound (oxidized form) in kidney tissue, animals were sacrificed 60 minutes after dosing, in DMSO solution; conditions: in vivo, 1 h; procedure, shortened: as §1
Mus musculus [45] = assay: Biodistribution of compound (oxidized form) in brain tissue, animals were sacrificed 10 minutes after dosing, in DMSO sol.; conditions: in vivo; procedure, shortened: as §1

In the case of CC(=O)OCOC(=O)C1CC(C)(C)N(OC(C)=O)C1(C)C (stereo not drawn), the Biodistribution (Mus musculus [1]) is reported as 20 nM (g of tissue)-1, the Biodistribution (Mus musculus [2]) is reported as 2500 nM (g of tissue)-1 and the Biodistribution (Mus musculus [3]) is reported as 150 nM (g of tissue)-1. The Biodistribution (Mus musculus [4]) was 50 nM (g of tissue)-1, the Biodistribution (Mus musculus [5]) was 750 nM (g of tissue)-1 and the Biodistribution (Mus musculus [6]) was 20 nM (g of tissue)-1. For the same compound, the Biodistribution (Mus musculus [7]) was 5 nM (g of tissue)-1, the Biodistribution (Mus musculus [8]) was 0 nM (g of tissue)-1 and the Biodistribution (Mus musculus [9]) was 20 nM (g of tissue)-1. The Biodistribution (Mus musculus [10]) was 250 nM (g of tissue)-1, the Biodistribution (Mus musculus [11]) was 40 nM (g of tissue)-1 and the Biodistribution (Mus musculus [12]) was 0 nM (g of tissue)-1. The Biodistribution (Mus musculus [13]) was 40 nM (g of tissue)-1, the Biodistribution (Mus musculus [14]) was 2500 nM (g of tissue)-1 and the Biodistribution (Mus musculus [15]) was 10 nM (g of tissue)-1. The Biodistribution (Mus musculus [16]) was 0 nM (g of tissue)-1, the Biodistribution (Mus musculus [17]) was 250 nM (g of tissue)-1 and the Biodistribution (Mus musculus [18]) was 400 nM (g of tissue)-1. For the same compound, the Biodistribution (Mus musculus [19]) was 50 nM (g of tissue)-1, the Biodistribution (Mus musculus [20]) was 100 nM (g of tissue)-1 and the Biodistribution (Mus musculus [21]) was 0 nM (g of tissue)-1. For the same compound, the Biodistribution (Mus musculus [22]) was 250 nM (g of tissue)-1, the Biodistribution (Mus musculus [23]) was 250 nM (g of tissue)-1 and the Biodistribution (Mus musculus [24]) was 750 nM (g of tissue)-1.
With COC(=O)C1CC(C)(C)N(OC(C)=O)C1(C)C (stereo not drawn) the Biodistribution (Mus musculus [25]) was 100 nM (g of tissue)-1, the Biodistribution (Mus musculus [26]) was 0 nM (g of tissue)-1 and the Biodistribution (Mus musculus [27]) was 0 nM (g of tissue)-1. The Biodistribution (Mus musculus [28]) was 0 nM (g of tissue)-1, the Biodistribution (Mus musculus [29]) was 400 nM (g of tissue)-1 and the Biodistribution (Mus musculus [30]) was 50 nM (g of tissue)-1. For the same compound, the Biodistribution (Mus musculus [31]) was 0 nM (g of tissue)-1, the Biodistribution (Mus musculus [32]) was 0 nM (g of tissue)-1 and the Biodistribution (Mus musculus [33]) was 25 nM (g of tissue)-1. The Biodistribution (Mus musculus [34]) was 0 nM (g of tissue)-1, the Biodistribution (Mus musculus [35]) was 0 nM (g of tissue)-1 and the Biodistribution (Mus musculus [36]) was 100 nM (g of tissue)-1. The Biodistribution (Mus musculus [37]) was 0 nM (g of tissue)-1, the Biodistribution (Mus musculus [38]) was 100 nM (g of tissue)-1 and the Biodistribution (Mus musculus [39]) was 25 nM (g of tissue)-1. For the same compound, the Biodistribution (Mus musculus [40]) was 0 nM (g of tissue)-1, the Biodistribution (Mus musculus [41]) was 0 nM (g of tissue)-1 and the Biodistribution (Mus musculus [42]) was 5 nM (g of tissue)-1. The Biodistribution (Mus musculus [17]) was 30 nM (g of tissue)-1, the Biodistribution (Mus musculus [43]) was 25 nM (g of tissue)-1 and the Biodistribution (Mus musculus [18]) was 25 nM (g of tissue)-1. The Biodistribution (Mus musculus [44]) was 0 nM (g of tissue)-1, the Biodistribution (Mus musculus [45]) was 2 nM (g of tissue)-1 and the Biodistribution (Mus musculus [23]) was 25 nM (g of tissue)-1.
